The values that follow come from ChEMBL document CHEMBL3994675, “Carbamylmethyl Mercaptoacetate Thioether: A Novel Scaffold for the Development of L1 Metallo-β-lactamase Inhibitors” (ACS Med Chem Lett, 2017).

The inhibition is how much of the control response was suppressed. A word on the IC50: it is the concentration at which inhibition is half-maximal. Low values mean higher potency, high ones lower potency. Usually Ki stands for a dissociation constant, usually derived from enzyme kinetics or from competition with a known ligand.

Each structure is given as a SMILES string.

A short description of data set [1]: Chemical stability in pH 5 Tris buffer after 4 days by UV-Visible spectral analysis. To be noted: pH 5, 96 h. The class given is physicochemical. The procedure, abridged:
(§1)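 Compounds incubated in aqueous solution at pH 5.0, 7.0 and 9.0 for 4 days; stability followed by UV-vis spectra.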

The nature of data set [2]: Chemical stability in pH 7 Tris buffer after 4 days by UV-Visible spectral analysis. Particulars: pH 7, 96 h. The format is physicochemical. The method, boiled down: as §1
The nature of data set [3]: Chemical stability in pH 9 Tris buffer after 4 days by UV-Visible spectral analysis. The format is physicochemical. Particulars: pH 9, 96 h. The procedure, abridged: as §1
A short description of data set [4]: Inhibition of IMP1 (unknown origin) expressed in Escherichia coli BL21(DE3) at 100 uM using cefazolin as substrate preincubated for 30 mins followed by substrate addition by UV-Visible spectrophotometric method relative to control. The procedure, abridged: (§2)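 Purified enzyme preincubated with 100 μM inhibitor in its enzyme-specific buffer, then substrate added: 50 μM cefazolin for IMP-1 and L1, 40 μM imipenem for ImiS. Hydrolysis followed by UV-vis spectrophotometry. Preincubation times of 3–60 min were tested. % inhibition = activity without inhibitor (100%) minus residual activity.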

A short description of data set [5]: Inhibition of ImiS (unknown origin) expressed in Escherichia coli BL21(DE3) at 100 uM using imipenem as substrate preincubated for 30 mins followed by substrate addition by UV-Visible spectrophotometric method relative to control. The method, boiled down:
as §2

Data set [6] in a line: Inhibition of L1 (unknown origin) expressed in Escherichia coli BL21(DE3) at 100 uM using cefazolin as substrate preincubated for 30 mins followed by substrate addition by UV-Visible spectrophotometric method relative to control. The method, boiled down: as §2
A short description of data set [7]: Inhibition of L1 (unknown origin) expressed in Escherichia coli BL21(DE3) using cefazolin as substrate preincubated for 30 mins followed by substrate addition by UV-Visible spectrophotometric method. The procedure, abridged:
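L1 IC50 measured in 30 mM Tris, pH 8.5, with cefazolin as substrate and inhibitor at 0.1–20 μM. Run in triplicate; mean ± SD reported.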

Data set [8] can be described thus: Inhibition of IMP1 (unknown origin) expressed in Escherichia coli BL21(DE3) at 100 uM using cefazolin as substrate preincubated for 3 to 60 mins followed by substrate addition by UV-Visible spectrophotometric method. To be noted: TDE = time-dependent effect. The procedure, abridged:
as §2

Data set [9] is described as follows: Inhibition of ImiS (unknown origin) expressed in Escherichia coli BL21(DE3) at 100 uM using imipenem as substrate preincubated for 3 to 60 mins followed by substrate addition by UV-Visible spectrophotometric method relative to control. Particulars: TDE = time-dependent effect. The procedure, abridged: as §2
A short description of data set [10]: Inhibition of L1 (unknown origin) expressed in Escherichia coli BL21(DE3) at 100 uM using cefazolin as substrate preincubated for 3 to 60 mins followed by substrate addition by UV-Visible spectrophotometric method relative to control. Particulars: TDE = time-dependent effect. The procedure, abridged: as §2
A short description of data set [11]: Inhibition of L1 (unknown origin) expressed in Escherichia coli BL21(DE3) using cefazolin as substrate by ITC. The method, boiled down:
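Isothermal titration calorimetry at 25 °C with 5 nM L1, 160 μM cefazolin and inhibitor at 0–100 μM; hydrolysis progress monitored as heat flow. Rates from runs at different substrate concentrations plotted against substrate concentration at 0, 50 and 100 μM inhibitor.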
A general note: In ITC the heat of successive injections is recorded.

The nature of data set [12]: Inhibition of L1 (unknown origin) expressed in Escherichia coli DH10B harboring pBC SK(+)-L1 assessed as potentiation of cefazolin-induced antibacterial activity by measuring cefazolin MIC at 1024 ug/ml after 12 hrs macrodilution broth method. The method, boiled down: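 Cefazolin MICs were read for E. coli DH10B carrying pBC SK(+)-L1 across a series of inhibitor concentrations. Cefazolin alone (no inhibitor) on the same strain served as the reference MIC. E. coli not expressing L1 was tested alongside as the susceptible comparator.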

Data set [13] deals with Escherichia coli. Briefly: Growth inhibition of Escherichia coli DH10B harboring pBC SK(+)-L1 at 1024 ug/ml after 12 hrs macrodilution broth method. Also on record: species or system K-12 substr. DH10B. The method, boiled down:
(§3)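 Cefazolin MIC determined for E. coli DH10B carrying pBC SK(+)-L1 and for E. coli not expressing L1, with and without compound.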

The subject of data set [14] is Escherichia coli. The data set can be described thus: Growth inhibition of Escherichia coli DH10B at 1024 ug/ml after 12 hrs macrodilution broth method. Also on record: species or system K-12 substr. DH10B. The method, boiled down:
as §3

The subject of a further data set is L929. Briefly: Cytotoxicity against mouse L929 cells assessed as reduction in cell viability up to 400 uM after 48 hrs by CCK assay. The class given is cell-based. To be noted: l929, 48 h. The procedure, abridged: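 L-929 mouse fibroblasts exposed to compound at 12.5, 25, 50, 100, 200 and 400 μM working concentrations; cell viability measured.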
Data set [15] in a line: Mixed-type inhibition of L1 (unknown origin) expressed in Escherichia coli BL21(DE3) using varying levels of cefazolin as substrate preincubated for 30 mins followed by substrate addition by Michaelis-Menten plot analysis.

Take `Cc1ccc(NC(=O)CSCC(=O)[O-])cc1.[K+]`: the Stability entry in [1], in data set [2] and in data set [3] was “Stable” throughout. Also, the inhibition in [4] is 37%; in data set [5], 52%; in [6] it was 97%; in [7], “Dose-dependent effect”; in data set [8], “Tde”; in [9] it was “Tde”. In addition, the inhibition entry was “Tde” in data set [10] and “Dose-dependent effect” in data set [11]. This molecule returned an IC50 in data set [7] of 410 nM. Moreover, the MIC in data set [12] was determined as 16 µg/mL. Further, the “growth inhibition (GI)” value in the data set with Escherichia coli [13] and in the data set on Escherichia coli [14] was “Non-Toxic” each time. In addition, the Activity result in the data set with L929 was “Non-Toxic”.

Turning to `CCc1ccccc1NC(=O)CSCC(=O)[O-].[K+]`, the inhibition was 80% in data set [4]; 21% in [5]; 92% in data set [6]; “Tde” in data set [8]; “Tde” in data set [9]; “Tde” in data set [10]. Moreover, the half-inhibitory concentration (IC50) in data set [7] came to 590 nM. In addition, the affinity in data set [15], expressed as Ki, was 3700 nM. The MIC in data set [12] was 16 µg/mL. Besides, the “growth inhibition (GI)” value with Escherichia coli [13] and in the data set with Escherichia coli [14] was “Non-Toxic” in each case.

As for `O=C([O-])CSCC(=O)Nc1ccccc1Cl.[K+]`, the Stability entry in data set [1], in [2] and in data set [3] was “Unstable” each time. The inhibition in data set [4] is 53%; in data set [5], 39%; in [6] it was 80%; in [8], “Tde”; in [9], “Tde”; in data set [10], “Tde”. The midpoint of inhibition in data set [7], the IC50, lay at 1040 nM. The MIC in [12] turned out to be 16 µg/mL. The “growth inhibition (GI)” value with Escherichia coli [13] and with Escherichia coli [14] was “Non-Toxic” in each case.

Consider `O=C([O-])CSCC(=O)Nc1cccc(Cl)c1.[K+]`, for which the inhibition in [4] is 48%; in data set [5], 34%; in data set [6], 79%; in data set [8], “Tde”; in data set [9] it was “Tde”; in data set [10] it was “Tde”. This molecule also had an IC50 in data set [7] of 2010 nM. The same molecule yielded a Ki in data set [15] of 31800 nM. In addition, the MIC in [12] turned out to be 16 µg/mL. Further, the “growth inhibition (GI)” value with Escherichia coli [13] and in the data set on Escherichia coli [14] was “Non-Toxic” each time.
